Experimental data as given in ChEMBL document CHEMBL3091454, “Improved Cav2.2 Channel Inhibitors through a gem-Dimethylsulfone Bioisostere Replacement of a Labile Sulfonamide” (ACS Med Chem Lett, 2013).

Assays:
[1] = Metabolic stability in rat liver microsomes assessed as compound remaining at 10 uM after 1 hr in presence of NADPH; assay type: ADME; settings: read-out: Stability
Summary of the method: (§1)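 Liver microsomes (rat or human) incubated with compound and NADPH for 1 h; percent of parent remaining. Table footnote gives 10 μM compound, 1 mM NADPH, 1 mg/mL protein; text gives 1 μM substrate, 1 mg/mL protein.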

[2] = Fraction unbound in 100% rat plasma; assay type: ADME, cell-free
Summary of the method: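 Unbound fraction measured in 100% rat plasma.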

[3] = Clearance in rat at 3 mg/kg, po and 1 mg/kg, iv; assay type: ADME, organism-based; settings: in vivo
Summary of the method: (§2)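 Rats dosed 3 mg/kg orally and 1 mg/kg intravenously; PK parameters derived from whole-blood concentrations. Normalized oral AUC given in μM·h·kg/mg, clearance in mL/min/kg, plus half-life and oral bioavailability.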

[4] = Metabolic stability in human liver microsomes assessed as compound remaining at 10 uM after 1 hr in presence of NADPH; assay type: ADME; settings: read-out: Stability; summary of the method: as §1
[5] = biological target: T1, Nuclear receptor subfamily 1 group I member 2 (Homo sapiens, UniProt O75469); test: Activation of PXR (unknown origin)
T1 sequence (O75469 whole entry): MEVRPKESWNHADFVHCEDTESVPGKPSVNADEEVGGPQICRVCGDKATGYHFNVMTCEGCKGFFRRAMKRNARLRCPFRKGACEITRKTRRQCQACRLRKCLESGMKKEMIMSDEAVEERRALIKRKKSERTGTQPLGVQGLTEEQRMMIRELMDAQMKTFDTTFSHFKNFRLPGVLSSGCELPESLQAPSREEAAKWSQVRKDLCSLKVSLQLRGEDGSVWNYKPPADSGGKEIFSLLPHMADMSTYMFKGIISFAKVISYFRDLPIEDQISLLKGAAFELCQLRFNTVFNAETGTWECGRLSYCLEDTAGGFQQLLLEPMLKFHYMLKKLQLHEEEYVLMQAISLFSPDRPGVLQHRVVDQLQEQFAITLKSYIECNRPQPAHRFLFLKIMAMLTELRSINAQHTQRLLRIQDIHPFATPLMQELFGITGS

Rattus norvegicus [6] = test: Antinociceptive activity in rat inflammatory pain model assessed as reversal of CFA-induced mechanical allodynia at 10 mg/kg, po after 3 hrs; assay type: functional
Summary of the method: (§3)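 Rats given intraplantar complete Freund's adjuvant in the hind paws to induce inflammatory pain; mechanical allodynia assessed 1 and 3 h after a single oral dose. Percent reversal per rat calculated as (postdose − predose)/(preinjury − predose), averaged over n = 6 rats.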

Rattus norvegicus [7] = test: Antinociceptive activity in rat inflammatory pain model assessed as reversal of CFA-induced mechanical allodynia at 10 mg/kg, po after 1 hr; assay type: functional; summary of the method: as §3
Rattus norvegicus [8] = test: Normalized AUC in rat whole blood at 3 mg/kg, po; assay type: ADME, organism-based; set-up: dose 3 mg/kg, route oral; settings: in vivo; summary of the method: as §2
[9] = biological target: Voltage-dependent N-type calcium channel subunit alpha-1B (Homo sapiens, UniProt Q00975); test: Inhibition of Cav2.2-mediated calcium influx in HEK cells by FLIPR assay; assay type: cell-based, HEK293
Summary of the method: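 Cav2.2 calcium-influx FLIPR assay; compounds screened for percent inhibition at single concentration, active ones titrated for IC50; values averaged over n ≥ 3.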

[10] = Oral bioavailability in rat at 3 mg/kg; assay type: ADME, organism-based; settings: in vivo; summary of the method: as §2
MDR1 (ABCB1) = MDR1 (ABCB1) (Homo sapiens, UniProt P08183); test: Activity at human MDR1 expressed in MDCK2 cells assessed as apparent permeability by LC/MS/MS analysis; assay type: ADME, cell-based, MDCK-II; settings: MDCK-MDR1
[11] = Half life in rat at 3 mg/kg, po and 1 mg/kg, iv; assay type: ADME, organism-based; settings: in vivo; summary of the method: as §2
hERG (KCNH2) = hERG (KCNH2) (Homo sapiens, UniProt Q12809); test: Displacement of [35S]MK-499 from human ERG at 10 uM relative to control; settings: probe [35S]MK-499
Summary of the method: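 hERG binding assessed by displacement of [35S]MK-499; percent inhibition at 10 μM test compound.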

CYP3A4 = CYP3A4 (Homo sapiens, UniProt P08684); test: Inhibition of CYP3A4 (unknown origin) at 10 uM relative to control; assay type: ADME
Liver microsome [12] = test: Drug metabolism in rat liver microsomes assessed as 3-(trifluoromethyl)-benzenesulfonamide level after 1 hr in presence of NADPH; assay type: ADME
Liver microsome [13] = test: Drug metabolism in human liver microsomes assessed as 3-(trifluoromethyl)-benzenesulfonamide level after 1 hr in presence of NADPH; assay type: ADME
Rattus norvegicus [14] = test: Normalized AUC in rat whole blood assessed as 3-(trifluoromethyl)-benzenesulfonamide level at 3 mg/kg, po; assay type: ADME, organism-based; set-up: dose 3 mg/kg, route oral; settings: in vivo
Summary of the method: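 Rats given a single 3 mg/kg oral dose of parent; whole-blood levels of parent and sulfonamide metabolite followed over time, n = 2 rats. Metabolite AUC normalized to dose (μM·h·kg/mg).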

Rattus norvegicus [15] = test: Antinociceptive activity in rat inflammatory pain model assessed as reversal of CFA-induced mechanical allodynia at 30 mg/kg, po after 1 hr; assay type: functional; summary of the method: as §3
Cytochrome P450 3A4 = Cytochrome P450 3A4 (Homo sapiens, UniProt P08684); test: Inhibition of CYP3A4 (unknown origin); assay type: ADME
Rattus norvegicus [16] = test: Antinociceptive activity in rat inflammatory pain model assessed as reversal of CFA-induced mechanical allodynia at 30 mg/kg, po after 3 hrs; assay type: functional; summary of the method: as §3

CYP3A4, sequence (P08684 whole entry): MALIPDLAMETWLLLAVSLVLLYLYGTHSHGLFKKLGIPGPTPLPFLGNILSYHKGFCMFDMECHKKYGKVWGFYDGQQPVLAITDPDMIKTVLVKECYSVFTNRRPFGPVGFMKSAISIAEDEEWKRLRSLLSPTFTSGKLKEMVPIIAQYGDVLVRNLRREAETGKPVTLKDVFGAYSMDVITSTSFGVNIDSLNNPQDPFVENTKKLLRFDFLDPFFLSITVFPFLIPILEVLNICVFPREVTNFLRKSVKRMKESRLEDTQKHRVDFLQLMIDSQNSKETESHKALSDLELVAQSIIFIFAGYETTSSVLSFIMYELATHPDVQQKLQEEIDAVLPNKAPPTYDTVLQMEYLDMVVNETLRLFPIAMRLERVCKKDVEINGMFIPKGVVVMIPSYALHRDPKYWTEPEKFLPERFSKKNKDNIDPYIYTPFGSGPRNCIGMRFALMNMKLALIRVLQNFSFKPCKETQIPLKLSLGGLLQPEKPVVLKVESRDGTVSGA
hERG (KCNH2), sequence (Q12809 whole entry): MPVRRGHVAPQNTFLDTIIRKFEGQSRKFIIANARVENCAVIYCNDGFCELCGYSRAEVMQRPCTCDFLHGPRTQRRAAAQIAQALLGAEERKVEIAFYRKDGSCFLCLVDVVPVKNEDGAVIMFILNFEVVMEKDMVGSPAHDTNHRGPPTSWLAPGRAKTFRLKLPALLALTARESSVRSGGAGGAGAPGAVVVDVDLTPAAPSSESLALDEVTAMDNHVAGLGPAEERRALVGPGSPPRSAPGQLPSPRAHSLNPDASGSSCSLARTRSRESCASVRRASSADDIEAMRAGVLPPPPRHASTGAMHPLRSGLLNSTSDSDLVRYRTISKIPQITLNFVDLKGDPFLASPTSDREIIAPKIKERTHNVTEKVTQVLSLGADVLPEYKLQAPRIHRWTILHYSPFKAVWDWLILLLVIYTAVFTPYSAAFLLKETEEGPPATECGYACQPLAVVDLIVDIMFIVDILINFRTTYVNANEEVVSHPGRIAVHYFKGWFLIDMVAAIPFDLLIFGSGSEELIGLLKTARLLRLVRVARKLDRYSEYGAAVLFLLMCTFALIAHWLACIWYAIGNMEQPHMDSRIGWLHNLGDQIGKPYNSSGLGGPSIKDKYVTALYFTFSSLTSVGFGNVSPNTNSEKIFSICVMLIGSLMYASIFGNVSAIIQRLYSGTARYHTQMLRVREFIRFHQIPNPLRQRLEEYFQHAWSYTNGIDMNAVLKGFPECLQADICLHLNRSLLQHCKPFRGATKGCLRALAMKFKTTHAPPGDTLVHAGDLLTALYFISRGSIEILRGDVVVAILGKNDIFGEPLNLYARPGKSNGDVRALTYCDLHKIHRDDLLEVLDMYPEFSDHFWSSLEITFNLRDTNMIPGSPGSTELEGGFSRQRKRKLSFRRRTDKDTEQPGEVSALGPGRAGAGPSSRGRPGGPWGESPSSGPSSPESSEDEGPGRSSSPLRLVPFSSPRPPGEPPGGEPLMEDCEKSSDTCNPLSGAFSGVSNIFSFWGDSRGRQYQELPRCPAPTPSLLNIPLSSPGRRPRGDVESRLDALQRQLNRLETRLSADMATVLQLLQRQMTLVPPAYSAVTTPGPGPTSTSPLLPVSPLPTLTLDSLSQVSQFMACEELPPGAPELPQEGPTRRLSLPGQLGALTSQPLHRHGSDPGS
Voltage-dependent N-type calcium channel subunit alpha-1B, sequence (Q00975 whole entry): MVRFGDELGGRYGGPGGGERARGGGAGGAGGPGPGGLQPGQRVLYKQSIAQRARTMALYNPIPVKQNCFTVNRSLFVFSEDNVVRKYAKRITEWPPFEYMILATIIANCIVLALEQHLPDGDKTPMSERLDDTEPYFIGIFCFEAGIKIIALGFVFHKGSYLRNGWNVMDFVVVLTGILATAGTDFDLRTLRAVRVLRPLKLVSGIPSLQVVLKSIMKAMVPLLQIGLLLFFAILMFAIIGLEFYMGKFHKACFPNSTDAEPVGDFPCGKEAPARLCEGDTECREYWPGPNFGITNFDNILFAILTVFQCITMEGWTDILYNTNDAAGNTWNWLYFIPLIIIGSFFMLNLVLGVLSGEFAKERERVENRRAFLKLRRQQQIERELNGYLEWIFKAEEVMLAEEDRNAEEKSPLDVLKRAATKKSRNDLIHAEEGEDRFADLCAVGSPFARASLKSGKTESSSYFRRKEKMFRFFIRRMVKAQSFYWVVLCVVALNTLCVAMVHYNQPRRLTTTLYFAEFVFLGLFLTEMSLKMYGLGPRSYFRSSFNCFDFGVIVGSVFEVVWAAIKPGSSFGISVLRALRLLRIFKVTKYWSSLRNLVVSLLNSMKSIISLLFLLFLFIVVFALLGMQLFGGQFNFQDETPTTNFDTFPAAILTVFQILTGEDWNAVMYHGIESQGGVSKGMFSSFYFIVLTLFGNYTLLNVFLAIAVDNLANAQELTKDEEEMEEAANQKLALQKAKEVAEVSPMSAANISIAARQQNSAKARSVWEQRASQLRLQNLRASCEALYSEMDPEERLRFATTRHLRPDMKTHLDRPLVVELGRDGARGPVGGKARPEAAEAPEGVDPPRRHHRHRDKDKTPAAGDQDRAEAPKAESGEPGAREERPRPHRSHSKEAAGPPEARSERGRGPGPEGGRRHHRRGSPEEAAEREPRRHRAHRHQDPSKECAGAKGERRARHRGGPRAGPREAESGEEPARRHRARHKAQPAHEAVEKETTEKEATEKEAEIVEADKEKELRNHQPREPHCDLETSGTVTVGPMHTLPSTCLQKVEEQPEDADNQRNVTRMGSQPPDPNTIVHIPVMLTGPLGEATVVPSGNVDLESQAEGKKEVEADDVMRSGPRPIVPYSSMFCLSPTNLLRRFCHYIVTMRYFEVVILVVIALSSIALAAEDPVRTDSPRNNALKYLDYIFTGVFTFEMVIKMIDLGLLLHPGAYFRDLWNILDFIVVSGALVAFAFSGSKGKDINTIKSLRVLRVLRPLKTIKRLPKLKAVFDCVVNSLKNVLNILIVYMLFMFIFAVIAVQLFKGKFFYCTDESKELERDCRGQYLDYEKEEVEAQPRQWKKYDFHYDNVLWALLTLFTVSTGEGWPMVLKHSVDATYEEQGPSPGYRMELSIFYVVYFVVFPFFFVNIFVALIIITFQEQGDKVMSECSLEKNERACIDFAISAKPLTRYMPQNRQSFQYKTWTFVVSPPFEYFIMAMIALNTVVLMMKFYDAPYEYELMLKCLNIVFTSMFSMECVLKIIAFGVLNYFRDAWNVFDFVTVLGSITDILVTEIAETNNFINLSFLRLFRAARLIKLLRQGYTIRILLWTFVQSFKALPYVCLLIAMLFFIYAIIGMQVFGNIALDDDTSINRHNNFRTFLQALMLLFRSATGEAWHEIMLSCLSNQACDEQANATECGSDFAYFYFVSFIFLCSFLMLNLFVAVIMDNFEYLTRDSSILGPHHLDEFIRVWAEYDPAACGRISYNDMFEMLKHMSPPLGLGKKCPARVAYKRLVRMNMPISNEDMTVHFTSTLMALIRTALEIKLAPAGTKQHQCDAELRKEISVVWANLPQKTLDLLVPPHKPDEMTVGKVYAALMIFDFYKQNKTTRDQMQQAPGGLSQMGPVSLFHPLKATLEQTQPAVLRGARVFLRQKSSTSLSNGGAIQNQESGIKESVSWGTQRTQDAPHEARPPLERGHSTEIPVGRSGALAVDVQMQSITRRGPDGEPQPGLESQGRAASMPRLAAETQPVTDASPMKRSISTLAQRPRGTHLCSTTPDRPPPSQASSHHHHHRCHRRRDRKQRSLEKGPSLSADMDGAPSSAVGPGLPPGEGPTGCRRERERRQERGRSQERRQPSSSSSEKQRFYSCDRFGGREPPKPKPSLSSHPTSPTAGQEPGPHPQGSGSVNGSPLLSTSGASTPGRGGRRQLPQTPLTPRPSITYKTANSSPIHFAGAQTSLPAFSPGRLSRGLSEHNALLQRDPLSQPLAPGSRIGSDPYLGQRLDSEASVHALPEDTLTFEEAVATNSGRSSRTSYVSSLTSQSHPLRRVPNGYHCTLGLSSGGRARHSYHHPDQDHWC
Cytochrome P450 3A4, sequence (P08684 whole entry): as the sequence (P08684 whole entry) above

| Compound | remaining at 1 h, 10 µM [1] [%] | remaining at 1 h, 10 µM [4] [%] | EC50 [5] [nM] | IC50 [9] [nM] | inhibition at 10 µM (CYP3A4) [%] | inhibition at 10 µM (hERG (KCNH2)) [%] | other results |
| --- | --- | --- | --- | --- | --- | --- | --- |
| CC(C)(C1CCN(C(=O)c2ccc(S(C)(=O)=O)cc2OC(F)(F)F)CC1)S(=O)(=O)c1cccc(C(F)(F)F)c1 | 73 | 62 | > 30000 | 92 |  |  | fraction unbound [2]: 0.013; clearance [3]: 27 mL/min/kg; Efficacy (Rattus norvegicus [6]): 30%; Efficacy (Rattus norvegicus [7]): 21%; AUC/dose (Rattus norvegicus [8]): 0.97 µM·kg·h/mg; bioavailability [10]: 95%; Papp (MDR1 (ABCB1)): 35 ×10⁻⁶ cm/s; half-life [11]: 2.3 h |
| CS(=O)(=O)c1ccc(F)cc1C(=O)N1CCC(N(C2CC2)S(=O)(=O)c2cccc(C(F)(F)F)c2)CC1 |  |  |  |  | 75 |  | Drug metabolism (Liver microsome [12]): 0.01 µM; Efficacy (Rattus norvegicus [6]): 38%; Efficacy (Rattus norvegicus [7]): 43%; Drug metabolism (Liver microsome [13]): 0.03 µM |
| CS(=O)(=O)c1cc(C(F)(F)F)ccc1C(=O)N1CCC(N(C2CC2)S(=O)(=O)c2cccc(C(F)(F)F)c2)CC1 |  |  | 4300 | 27 | 78 | 43 |  |
| CS(=O)(=O)c1ccc(F)cc1C(=O)N1CC(N(C2CC2)S(=O)(=O)c2cccc(C(F)(F)F)c2)C1 |  |  |  | 970 |  |  |  |
| CS(=O)(=O)c1cc(C(F)(F)F)ccc1C(=O)N1CCC2(CCN(S(=O)(=O)c3cccc(C(F)(F)F)c3)CC2)C1 | 12 | 8.5 |  | 72 |  |  | AUC/dose (Rattus norvegicus [8]): 0.022 µM·kg·h/mg; AUC/dose (Rattus norvegicus [14]): 218 µM·kg·h/mg |
| CC(C)(C1CCN(C(=O)c2cc(F)ccc2S(C)(=O)=O)CC1)S(=O)(=O)c1cccc(C(F)(F)F)c1 | 68 | 64 | 2500 | 510 |  |  | fraction unbound [2]: 0.068; clearance [3]: 29 mL/min/kg; Efficacy (Rattus norvegicus [15]): 57%; IC50 (Cytochrome P450 3A4): 10000 nM; Efficacy (Rattus norvegicus [6]): 49%; Efficacy (Rattus norvegicus [7]): 36%; AUC/dose (Rattus norvegicus [8]): 0.27 µM·kg·h/mg; bioavailability [10]: 24%; Efficacy (Rattus norvegicus [16]): 54%; Papp (MDR1 (ABCB1)): 35 ×10⁻⁶ cm/s |
| CS(=O)(=O)c1ccc(C(=O)N2CCC(N(C3CC3)S(=O)(=O)c3cccc(C(F)(F)F)c3)CC2)c(C(F)(F)F)c1 |  |  | 2800 | 21 | 75 | 58 |  |
| NS(=O)(=O)c1cccc(C(F)(F)F)c1 |  |  |  | > 10000 |  |  | clearance [3]: 0.31 mL/min/kg; Efficacy (Rattus norvegicus [15]): 53%; AUC/dose (Rattus norvegicus [8]): 111 µM·kg·h/mg; bioavailability [10]: 46%; Efficacy (Rattus norvegicus [16]): 44% |
| CS(=O)(=O)c1ccc(C(=O)N2CC(N(C3CC3)S(=O)(=O)c3cccc(C(F)(F)F)c3)C2)c(C(F)(F)F)c1 | 72 | 78 |  | 270 |  |  | Drug metabolism (Liver microsome [12]): 0.04 µM; Drug metabolism (Liver microsome [13]): 0.45 µM |
| CS(=O)(=O)c1ccc(C#N)cc1C(=O)N1CCC(N(C2CC2)S(=O)(=O)c2cccc(C(F)(F)F)c2)CC1 |  |  | 5000 | 670 | 59 | 41 |  |

Further lines, with some results ahead:

| remaining at 1 h, 10 µM [1] [%] | remaining at 1 h, 10 µM [4] [%] | EC50 [5] [nM] | IC50 [9] [nM] | inhibition at 10 µM (CYP3A4) [%] | Compound | inhibition at 10 µM (hERG (KCNH2)) [%] | other results |
| --- | --- | --- | --- | --- | --- | --- | --- |
|  |  | 8400 | 450 | 86 | CS(=O)(=O)c1cc(C#N)ccc1C(=O)N1CCC(N(C2CC2)S(=O)(=O)c2cccc(C(F)(F)F)c2)CC1 | 66 |  |
|  |  |  | 360 |  | CS(=O)(=O)c1ccc(C(=O)N2CCC(CS(=O)(=O)c3cccc(C(F)(F)F)c3)CC2)c(OC(F)(F)F)c1 |  |  |
|  |  |  | 430 |  | C[C@H]1[C@H](N(C2CC2)S(=O)(=O)c2cccc(C(F)(F)F)c2)CN1C(=O)c1cc(F)ccc1S(C)(=O)=O (racemic) |  |  |
|  |  | > 10000 | 390 | 60 | NC(=O)c1ccc(C(=O)N2CCC(N(C3CC3)S(=O)(=O)c3cccc(C(F)(F)F)c3)CC2)c(OC(F)(F)F)c1 | 41 |  |
| 18 | 26 |  | 460 |  | CN(C1CCN(C(=O)c2ccccc2S(C)(=O)=O)CC1)S(=O)(=O)c1cccc(C(F)(F)F)c1 |  | Drug metabolism (Liver microsome [12]): 0.08 µM; Drug metabolism (Liver microsome [13]): 0.95 µM |
